Converted amounts (≈) assume the structure as drawn. Residues, ends and D or L forms follow the SMILES beside them. *: point of attachment. X3 = Cc1cc2nc(-c3c(I)cc(C(=O)*)cc3I)[nH]c2cc1C; X4 = Cc1cc2nc(-c3ccc(C(=O)*)cc3)[nH]c2cc1C
How the values were obtained:
Staphylococcus aureus [1] = experiment: Antibacterial activity against Staphylococcus aureus NCIM 2079 after 18 hrs by disc diffusion method; assay type: functional
Outline: (§1)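 Modified Kirby-Bauer disc diffusion. Plates inoculated with spore suspension (about 6 × 10⁴ spores mL^-1). Sterile 6 mm paper discs carried test samples at 10 mg mL^-1; ciprofloxacin disc as reference, DMF disc as negative control. Plates held 18 h at 37 °C. Inhibition zone diameters (mm) averaged over triplicate sets.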

Eudrilus [2] = experiment: Anthelmintic activity against Eudrilus sp. assessed as mean death time; assay type: functional
Outline: (§2)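 Earthworms exposed to test suspensions at 2 mg mL−1, prepared by triturating compound with Tween 80 (0.5%) and distilled water, stirring 30 min, then diluting to 0.2% w/v. Mebendazole suspension was made the same way. Death was confirmed by moving worms into 50 °C warm water and looking for movement. Mean death time (min) taken from triplicate sets.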

Escherichia coli [3] = experiment: Antibacterial activity against Escherichia coli NCIM 2065 after 18 hrs by tube dilution method; assay type: functional; details: NCIM 2065, 18 h
Pontoscolex corethrurus [4] = experiment: Anthelmintic activity against Pontoscolex corethrurus ICARBC 408 assessed as mean paralyzing time; assay type: functional
Outline: (§3)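 Earthworms exposed to test suspensions at 2 mg mL^-1 (0.2% w/v), made by triturating compound with Tween 80 (0.5%) and distilled water, then mechanically stirred 30 min. Mebendazole suspension prepared alike as reference. Paralysis and death times recorded; death confirmed by no movement in 50 °C water. Means from triplicate sets.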

Candida albicans [5] = experiment: Antifungal activity against Candida albicans MUCC 29 after 48 hrs by disc diffusion method; assay type: functional
Outline: (§4)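 Agar well diffusion on plates inoculated with spore suspension in normal saline from cultures on Sabouraud's broth. Wells punched and loaded with test samples or griseofulvin at 10 mg mL^-1, with DMSO as negative control. Incubated 48 h at 37 °C.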

Microsporum audouinii [6] = experiment: Antifungal activity against Microsporum audouinii MUCC 545 after 48 hrs by tube dilution method; assay type: functional
Outline: (§5)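 Tube dilution MIC as for bacteria (seven concentrations, 200–3.1 […]), with DMSO in place of DMF. Tubes inoculated with fungal culture and incubated 48 h at 37 °C. MIC read from presence or absence of growth.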

[7] = Anthelmintic activity against Megascoplex konkanensis ICARBC 211 assessed as mean death time; assay type: functional; outline: as §3
Trichophyton benhamiae [8] = experiment: Antifungal activity against Trichophyton mentagrophytes MUCC 665 after 48 hrs by disc diffusion method; assay type: functional, Arthroderma benhamiae; outline: as §4
Pseudomonas aeruginosa [9] = experiment: Antibacterial activity against Pseudomonas aeruginosa NCIM 2034 after 18 hrs by disc diffusion method; assay type: functional; outline: as §1
Eudrilus [10] = experiment: Anthelmintic activity against Eudrilus sp. assessed as mean paralyzing time; assay type: functional; outline: as §3
Staphylococcus aureus [11] = experiment: Antibacterial activity against Staphylococcus aureus NCIM 2079 after 18 hrs by tube dilution method; assay type: functional; details: NCIM 2079, 18 h
Outline: (§6)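 Tube dilution MIC. Stock diluted in sterile broth to seven concentrations from 200 to 3.1 […]. Each tube inoculated with one loopful of test bacterium and incubated 18 h at 37 °C. MIC read from presence or absence of growth.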

Bacillus subtilis [12] = experiment: Antibacterial activity against Bacillus subtilis NCIM 2063 after 18 hrs by tube dilution method; assay type: functional; details: NCIM 2063, 18 h; outline: as §6
Candida albicans [13] = experiment: Antifungal activity against Candida albicans MUCC 29 after 48 hrs by tube dilution method; assay type: functional; outline: as §5
[14] = Anthelmintic activity against Megascoplex konkanensis ICARBC 211 assessed as mean paralyzing time; assay type: functional; outline: as §3
Microsporum audouinii [15] = experiment: Antifungal activity against Microsporum audouinii MUCC 545 after 48 hrs by disc diffusion method; assay type: functional; outline: as §4
Pontoscolex corethrurus [16] = experiment: Anthelmintic activity against Pontoscolex corethrurus ICARBC 408 assessed as mean death time; assay type: functional; outline: as §2
Escherichia coli [17] = experiment: Antibacterial activity against Escherichia coli NCIM 2065 after 18 hrs by disc diffusion method; assay type: functional; outline: as §1
Aspergillus niger = experiment: Antifungal activity against Aspergillus niger MUCC 177 after 48 hrs by disc diffusion method; assay type: functional; outline: as §4
Pseudomonas aeruginosa [18] = experiment: Antibacterial activity against Pseudomonas aeruginosa NCIM 2034 after 18 hrs by tube dilution method; assay type: functional; details: NCIM 2034, 18 h; outline: as §6
Bacillus subtilis [19] = experiment: Antibacterial activity against Bacillus subtilis NCIM 2063 after 18 hrs by disc diffusion method; assay type: functional; outline: as §1
Trichophyton benhamiae [20] = experiment: Antifungal activity against Trichophyton mentagrophytes MUCC 665 after 48 hrs by tube dilution method; assay type: functional, Arthroderma benhamiae; outline: as §5

SMILES	inhibition zone (IZ) (Staphylococcus aureus [1])	Time (Eudrilus [2])	MIC (Escherichia coli [3])	Time (Pontoscolex corethrurus [4])	inhibition zone (IZ) (Candida albicans [5])	MIC (Microsporum audouinii [6])	TIME [7]	inhibition zone (IZ) (Trichophyton benhamiae [8])	inhibition zone (IZ) (Pseudomonas aeruginosa [9])	Time (Eudrilus [10])	MIC (Staphylococcus aureus [11])	MIC (Bacillus subtilis [12])	MIC (Candida albicans [13])	TIME [14]	inhibition zone (IZ) (Microsporum audouinii [15])	Time (Pontoscolex corethrurus [16])	inhibition zone (IZ) (Aspergillus niger)	MIC (Pseudomonas aeruginosa [18])	inhibition zone (IZ) (Bacillus subtilis [19])	MIC (Trichophyton benhamiae [20])	also measured
CC[C@H](C)[C@H](NC(=O)[C@H](CC(C)C)NC(=O)c1cc(-c2nc3cc(C)c(C)cc3[nH]2)ccc1O)C(=O)OC	10 mm	36.12 min	12.5 µg/mL (≈ 23.9 µM)	29.83 min	19 mm	6 µg/mL (≈ 11.5 µM)	0.569 h	13 mm	20 mm	25.69 min	12.5 µg/mL (≈ 23.9 µM)	6 µg/mL (≈ 11.5 µM)	6 µg/mL (≈ 11.5 µM)	0.425 h	12 mm	41.53 min	19 mm	6 µg/mL (≈ 11.5 µM)	15 mm	6 µg/mL (≈ 11.5 µM)	inhibition zone (IZ) (Escherichia coli [17]): 16 mm
COC(=O)[C@@H]1CCCN1C(=O)[C@H](Cc1cnc[nH]1)NC(=O)c1cc(I)c(-c2nc3cc(C)c(C)cc3[nH]2)c(I)c1	11 mm	23.98 min	12.5 µg/mL (≈ 16.3 µM)	17.52 min	16 mm	25 µg/mL (≈ 32.6 µM)	0.379 h	12 mm	24 mm	13.48 min	12.5 µg/mL (≈ 16.3 µM)	6 µg/mL (≈ 7.83 µM)	6 µg/mL (≈ 7.83 µM)	0.229 h	9 mm	29.58 min	13 mm	6 µg/mL (≈ 7.83 µM)	14 mm	6 µg/mL (≈ 7.83 µM)	inhibition zone (IZ) (Escherichia coli [17]): 17 mm
Cc1cc2nc(-c3c(I)cc(C(=O)N[C@@H](Cc4ccccc4)C(=O)N[C@H](C(=O)N4CCC[C@H]4C(=O)O)C(C)C)cc3I)[nH]c2cc1C	13 mm	44.1 min	25 µg/mL (≈ 29 µM)	34.13 min	17 mm	12.5 µg/mL (≈ 14.5 µM)	0.698 h	13 mm	24 mm	27.1 min	25 µg/mL (≈ 29 µM)	6 µg/mL (≈ 6.96 µM)	6 µg/mL (≈ 6.96 µM)	0.44 h	11 mm	50.13 min	15 mm	12.5 µg/mL (≈ 14.5 µM)	17 mm	6 µg/mL (≈ 6.96 µM)	inhibition zone (IZ) (Escherichia coli [17]): 18 mm
COC(=O)Nc1nc2cc(C(=O)c3ccccc3)ccc2[nH]1 [MEBENDAZOLE]	–	24.05 min	–	17.85 min	–	–	0.382 h	–	–	13.54 min	–	–	–	0.231 h	–	29.64 min	–	–	–	–	–
O=C(O)CNC(=O)CNC(=O)c1cc(-c2nc3ccc([N+](=O)[O-])cc3[nH]2)ccc1O	9 mm	36.7 min	12.5 µg/mL (≈ 30.2 µM)	31.18 min	18 mm	6 µg/mL (≈ 14.5 µM)	0.601 h	16 mm	22 mm	25.5 min	12.5 µg/mL (≈ 30.2 µM)	25 µg/mL (≈ 60.5 µM)	6 µg/mL (≈ 14.5 µM)	0.451 h	13 mm	42.26 min	17 mm	6 µg/mL (≈ 14.5 µM)	9 mm	6 µg/mL (≈ 14.5 µM)	inhibition zone (IZ) (Escherichia coli [17]): 16 mm
COC(=O)[C@H](CCCNC(=N)N[N+](=O)[O-])NC(=O)c1cc(-c2nc3ccc([N+](=O)[O-])cc3[nH]2)ccc1O	10 mm	28.27 min	12.5 µg/mL (≈ 24.3 µM)	20.65 min	15 mm	6 µg/mL (≈ 11.7 µM)	0.426 h	15 mm	19 mm	17.98 min	25 µg/mL (≈ 48.6 µM)	6 µg/mL (≈ 11.7 µM)	12.5 µg/mL (≈ 24.3 µM)	0.27 h	13 mm	32.22 min	18 mm	6 µg/mL (≈ 11.7 µM)	13 mm	6 µg/mL (≈ 11.7 µM)	inhibition zone (IZ) (Escherichia coli [17]): 15 mm
CC[C@H](C)[C@H](NC(=O)CNC(=O)[C@H](Cc1c[nH]c2ccccc12)NC(=O)c1ccc(-c2nc3cc(C)c(C)cc3[nH]2)cc1)C(=O)N[C@@H](C)C(=O)OC (X4-WGIA-OMe)	10 mm	24.1 min	12.5 µg/mL (≈ 17.7 µM)	17.22 min	19 mm	6 µg/mL (≈ 8.48 µM)	0.375 h	9 mm	20 mm	13.59 min	12.5 µg/mL (≈ 17.7 µM)	6 µg/mL (≈ 8.48 µM)	25 µg/mL (≈ 35.3 µM)	0.221 h	10 mm	29.57 min	19 mm	6 µg/mL (≈ 8.48 µM)	14 mm	25 µg/mL (≈ 35.3 µM)	inhibition zone (IZ) (Escherichia coli [17]): 18 mm
O=C(O)c1cn(C2CC2)c2cc(N3CCNCC3)c(F)cc2c1=O [CIPROFLOXACIN]	20 mm	–	12.5 µg/mL (≈ 37.7 µM)	–	–	–	–	–	25 mm	–	12.5 µg/mL (≈ 37.7 µM)	6 µg/mL (≈ 18.1 µM)	–	–	–	–	–	6 µg/mL (≈ 18.1 µM)	20 mm	–	–
CC[C@H](C)[C@H](NC(=O)CNC(=O)c1cc(I)c(-c2nc3cc(C)c(C)cc3[nH]2)c(I)c1)C(=O)NCC(=O)N[C@H](C(=O)OC)[C@@H](C)O (X3-GIGT-OMe)	12 mm	70.54 min	12.5 µg/mL (≈ 14.5 µM)	57.67 min	13 mm	25 µg/mL (≈ 29.1 µM)	1.08 h	9 mm	22 mm	38.45 min	12.5 µg/mL (≈ 14.5 µM)	6 µg/mL (≈ 6.97 µM)	12.5 µg/mL (≈ 14.5 µM)	0.602 h	9 mm	82.3 min	18 mm	6 µg/mL (≈ 6.97 µM)	15 mm	25 µg/mL (≈ 29.1 µM)	inhibition zone (IZ) (Escherichia coli [17]): 17 mm
COC(=O)[C@H](Cc1ccccc1)NC(=O)[C@@H]1CCCN1C(=O)[C@@H]1CCCN1C(=O)c1ccc(-c2nc3cc(C)c(C)cc3[nH]2)cc1	8 mm	53.34 min	25 µg/mL (≈ 40.2 µM)	49.35 min	16 mm	25 µg/mL (≈ 40.2 µM)	1.04 h	13 mm	20 mm	32.82 min	25 µg/mL (≈ 40.2 µM)	12.5 µg/mL (≈ 20.1 µM)	6 µg/mL (≈ 9.65 µM)	0.613 h	9 mm	72.24 min	14 mm	6 µg/mL (≈ 9.65 µM)	13 mm	6 µg/mL (≈ 9.65 µM)	inhibition zone (IZ) (Escherichia coli [17]): 16 mm
COC1=CC(=O)C[C@@H](C)[C@]12Oc1c(Cl)c(OC)cc(OC)c1C2=O [GRISEOFULVIN]	–	–	–	–	20 mm	6 µg/mL (≈ 17 µM)	–	20 mm	–	–	–	–	6 µg/mL (≈ 17 µM)	–	17 mm	–	18 mm	–	–	6 µg/mL (≈ 17 µM)	–

Reference: ChEMBL document CHEMBL1146375, “Synthetic studies on novel benzimidazolopeptides with antimicrobial, cytotoxic and anthelmintic potential” (2007)
